Results on 14 molecules are retold here after ChEMBL document CHEMBL1129639, “Synthesis and cardiotonic activity of novel pyrimidine derivatives: crystallographic and quantum chemical studies” (J Med Chem, 1996).

Type in all cases: functional
The species entered for assay [1] is Cavia porcellus. Briefly: Compound was evaluated for its effect on the frequency rate of spontaneously beating atria from Reserpine-treated guinea pigs as percentage variation from the control at concentration of 3 x 10E-5 M. The method in brief:
(§1)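 Atria from reserpine-treated guinea pigs (reserpine 2 mg/kg ip, 48 and 24 h before death; only tyramine-unresponsive preparations used). Bath solution at 29 °C, gassed 95% O2/5% CO2, pH 7.5, resting tension […]. After 90 min equilibration, compound added cumulatively, 5 min per concentration. Isometric developed-tension amplitude or beating rate given as % variation from untreated control. Mean ± SEM, 6-10 assays.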

For assay [2], the species on record is Cavia porcellus. As to the kind of experiment: Effect on the contractile force of spontaneously beating atria from Reserpine-treated guinea pigs as percentage variation from the control at concentration of 10E-6 M. The method in brief: as §1
The species named for assay [3] is Cavia porcellus. Briefly: Effect on the contractile force of spontaneously beating atria from Reserpine treated guinea pigs as percentage variation from the control at concentration of 10E-4 M. The method in brief:
as §1

Assay [4] is filed under the species Cavia porcellus. Briefly: Compound was evaluated for its effect on the frequency rate of spontaneously beating atria from Reserpine-treated guinea pigs as percentage variation from the control at concentration of 3 x 10E-6 M. Put shortly:
as §1

For assay [5], the species on record is Cavia porcellus. Briefly: Effect on the frequency rate of spontaneously beating atria from Reserpine-treated guinea pigs as percentage variation from the control at concentration of 10E-5 M. The method in brief:
as §1

Assay [6] is filed under the species Cavia porcellus. Briefly: Effect on the frequency rate of spontaneously beating atria from Reserpine-treated guinea pigs as percentage variation from the control at concentration of 10E-4 M. Put shortly: as §1
The species named for assay [7] is Cavia porcellus. Briefly: Effect on the contractile force of spontaneously beating atria from Reserpine-treated guinea pigs as percentage variation from the control at concentration of 10E-5 M. Put shortly: as §1
For assay [8], the species on record is Cavia porcellus. Briefly: Effect on the contractile force of spontaneously beating atria from Reserpine-treated guinea pigs as percentage variation from the control at concentration of 3 x 10E-6 M. The method in brief: as §1
For assay [9], the species on record is Cavia porcellus. Briefly: Effect on the contractile force of spontaneously beating atria from Reserpine-treated guinea pigs as percentage variation from the control at concentration of 3 x 10E-5 M. The method in brief: as §1
The species entered for assay [10] is Cavia porcellus. As to the kind of experiment: Effect on the contractile force of spontaneously beating atria from Reserpine-treated guinea pigs as percentage variation from the control at concentration of 3 x 10E-4 M. Put shortly: as §1
For assay [11], the species on record is Cavia porcellus. As to the kind of experiment: Effect on the frequency rate of spontaneously beating atria from Reserpine-treated guinea pigs as percentage variation from the control at concentration of 10E-3 M. Put shortly:
as §1

For assay [12], the species on record is Cavia porcellus. As to the kind of experiment: Effect on the contractile force of spontaneously beating atria from Reserpine-treated guinea pigs as percentage variation from the control at concentration of 10E-3 M. The method in brief: as §1
The species entered for assay [13] is Cavia porcellus. Briefly: Compound was evaluated for its effect on the frequency rate of spontaneously beating atria from Reserpine-treated guinea pigs as percentage variation from the control at concentration of 3 x 10E-4 M. The method in brief:
as §1

Assay [14] is filed under the species Cavia porcellus. As to the kind of experiment: Effect on the frequency rate of spontaneously beating atria from Reserpine-treated guinea pigs as percentage variation from the control at concentration of 10E-6 M. The method in brief: as §1

For `CCOC(=O)c1cnc(N(C)C)nc1CC`, the Variation in assay [1] is reported as -14.76%; in [2], 0%; in assay [3], -100%; in assay [4] it was -6.25%; in assay [5] it was -9.37%; in [6], -100%. The Variation in assay [7] was -39.54%; in [8] it was 0%; in [9], -67.44%.
In the case of `CC(C)c1nc(N(C)C)ncc1C(=O)O`, the Variation in assay [1] was -10.71%; in assay [2] it was 1.79%; in assay [10] it was 16.41%; in assay [11], -28.57%; in [3], 11.77%; in [4], -3.13%. Also, the Variation was 23.17% in [12]; -3.13% in assay [5]; -14.28% in [6]; 7.13% in [7]; 4.06% in assay [8]; -17.58% in assay [13]. Besides, the values for the Variation in assay [9] and in assay [14] were 7.79% and 0%, respectively.
Consider `COCc1nc(N(C)C)ncc1C(=O)O`, for which the Variation in assay [1] is -3.12%; in assay [2] it was 5.46%; in assay [10], 8.19%; in [11], -9.37%; in [3] it was 8.24%; in assay [4], 0%. Besides, the Variation is given as 5.92% in assay [12]; 0% in [5]; -6.25% in assay [6]; 9.99% in assay [7]; 9.16% in assay [8]; -6.25% in [13]. Also, the values for the Variation in assay [9] and in assay [14] were 9.72% and 0%, respectively.
Regarding `COCc1ccnc(N(C)C)n1`, the Variation in assay [1] is -4%; in assay [2], 0%; in assay [10], -11.89%; in assay [11] it was -9.33%; in assay [3], -9.03%; in assay [4] it was 0%. The Variation was -20.93% in [12]; -1.33% in assay [5]; -4% in [6]; 0% in [7]; 0% in assay [8]; 4% in [13]. In addition, the Variation is listed as -8.02% in [9] and 0% in [14].
For the molecule `CN(C)c1ncc(C(=O)O)c(-c2ccccc2)n1`, the Variation in [1] is 0%; in assay [2], 6.62%; in [10], 14.22%; in assay [11], -6.25%; in assay [3], 12.75%; in assay [4], 0%. Moreover, the Variation in [12] was 18.2%; in [5], 0%; in assay [6], -3.12%; in [7], 11.47%; in assay [8], 10.63%; in [13], -3.12%. Further, the Variation in assay [9] turned out to be 12.11%; in assay [14], 0%.
`CCOC(=O)c1cnc(N(C)C)nc1C(C)C`: the Variation is -0.91% in assay [1]; 0% in assay [2]; -100% in [10]; -57.53% in assay [3]; -2.94% in [4]; -3.51% in assay [5]. The Variation in assay [6] is reported as -2.94%; in assay [7] it was 1.06%; in assay [8] it was 3.19%; in assay [13], -100%; in [9], -34.22%; in assay [14] it was -3.85%.
For the molecule `CCCc1nc(N(C)C)ncc1C(=O)OCC`, the Variation is 0% in assay [2]; 0% in assay [3]; -57.89% in assay [7]; -5.29% in assay [8]; -100% in assay [9]; 0% in [14].
For `CCOC(=O)c1cnc(N(C)C)nc1C(C)(C)C`, the Variation in [1] is reported as -7.64%; in assay [2], 0%; in assay [3], -100%; in assay [4] it was 0%; in assay [5], 4.76%; in assay [6] it was -100%. Also, the Variation is -12.52% in assay [7], 2.08% in assay [8], -50.08% in assay [9] and 0% in assay [14].
On to `CC(C)c1ccnc(N(C)C)n1`, for which the Variation in assay [1] is recorded as -17.26%; in assay [2], 0%; in assay [10], -86.36%; in [11] it was -100%; in assay [3], -68.77%; in [4], -5.15%. Moreover, the Variation in assay [12] is recorded as -100%; in [5] it was -5.15%; in assay [6], -41.66%; in [7] it was -8.84%; in assay [8] it was 0%; in [13] it was -41.66%. The Variation in assay [9] is reported as -28.95%; in [14] it was 0%.
As for `CCOC(=O)c1cnc(N(C)C)nc1-c1ccccc1`, the Variation in assay [1] is 7.4%; in assay [2] it was 1.73%; in [10] it was -70.37%; in [11], -100%; in assay [3] it was -40.74%; in [4], 0%. Further, the Variation in assay [12] is -100%; in assay [5], 3.7%; in assay [6] it was -3.7%; in assay [7] it was 12.05%; in [8] it was 10.24%; in [13], -14.81%. Moreover, the Variation was 2.25% in assay [9] and 0% in assay [14].
For the molecule `CN(C)c1nccc(-c2ccccc2)n1`, the Variation in assay [1] was 0%; in assay [2] it was 0%; in assay [10], -23.76%; in [11], -100%; in [3] it was -12.16%; in assay [4] it was 0%. In addition, the Variation in [12] is listed as -100%; in assay [5], 0%; in [6], 0%; in [7], 7.52%; in assay [8], 4.67%; in assay [13], -13.33%. Also, the results for the Variation in [9] and in [14] were 5.57% and 0%, respectively.
Take `CN(C)c1nccc(C(C)(C)C)n1`: the Variation in assay [1] is listed as -13.33%; in assay [2], 0%; in [10], -34.94%; in [11], -40%; in assay [3] it was -37.31%; in assay [4] it was 0%. The Variation in assay [12] was -35.14%; in assay [5] it was -6.66%; in [6], -16.66%; in assay [7], -5.56%; in [8], 1.13%; in assay [13], -30.01%. In addition, the Variation in assay [9] is given as -24.35%; in [14] it was 0%.
For the molecule `CCc1ccnc(N(C)C)n1`, the Variation in assay [1] is on record as -4.77%; in assay [2], 5.39%; in assay [10], -43.95%; in [11] it was -42.41%; in assay [3] it was -10.54%; in assay [4], 0%. Further, the Variation is listed as -84.45% in [12]; -3.03% in [5]; -14.95% in [6]; 15.05% in assay [7]; 9.91% in assay [8]; -28.91% in [13]. For the same molecule, the results for the Variation in [9] and in assay [14] were 9.21% and 0%, respectively.
As for `CN(C)c1ncc(C(=O)O)cn1`, the Variation was 3.44% in assay [1]; 3.76% in [2]; 8.34% in assay [10]; 6.25% in [11]; 9.39% in assay [3]; 0% in assay [4]. Further, the Variation is reported as 9.64% in assay [12]; 3.12% in assay [5]; 3.44% in assay [6]; 7.54% in [7]; 6.36% in assay [8]; 3.44% in [13]. Also, the Variation in [9] was determined as 10.48%; in assay [14], 0%.
